Data from ChEMBL document CHEMBL1142487, “Design, synthesis, and structure-activity relationship of novel opioid kappa-agonists” (Bioorg Med Chem, 2008).
pIC50: −log10 of the molar value. Calls of active or inactive are those of the source. No cut-off for these calls is given here.

Key:
Mus musculus [1] = assay: Antinociceptive activity in sc dosed mouse assessed as inhibition of acetic acid-induced writhing administered 15 mins before acetic acid challenge; assay type: functional
Outline: (§1)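 Male mice (5 weeks old) received test compound sc into the rostral back or po, 15 min before ip 0.6% aqueous acetic acid (0.1 mL/10 g). Writhes were counted over 10 min, starting 10 min after the acid. […] The po/sc ED50 ratio was calculated.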

[2] = biological target: Kappa-type opioid receptor (Mus musculus, UniProt P33534); assay: Agonist activity at kappa opioid receptor in ddy mouse vas deferens assessed as inhibition of electric stimulation-induced contraction; assay type: functional, tissue-based
Mus musculus [3] = assay: Ratio of ED50 for acetic acid-induced writhing in po dosed mouse to ED50 for acetic acid-induced writhing in sc dosed mouse; assay type: functional; outline: as §1
Mus musculus [4] = assay: Antinociceptive activity in po dosed mouse assessed as inhibition of acetic acid-induced writhing administered 15 mins before acetic acid challenge; assay type: functional; outline: as §1
Mus musculus [5] = assay: Inhibition of acetic acid-induced writhing in sc dosed mouse up to 180 mins administered 15 mins before acetic acid challenge; assay type: functional, organism-based
[6] = biological target: Kappa-type opioid receptor (Mus musculus) (UniProt P33534); assay: Equilibrium constant, ratio of IC50 for kappa opioid receptor in ddy mouse vas deferens in presence of 10 nM nor-BNI to IC50 for kappa opioid receptor in ddy mouse vas deferens
Outline: (§2)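 Electrically stimulated ddY mouse vas deferens was held in Krebs-Henseleit at 37 °C under 95% O2/5% CO2. Tissue was preincubated 20 min with antagonist before the test agonist: naloxone 30 nM (μ), NTI 10 nM (δ), or nor-BNI 10 nM (κ). IC50s were compared with and without antagonist. Ke = [antagonist]/(IC50 ratio − 1).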

[7] = biological target: Delta-type opioid receptor (Mus musculus) (UniProt P32300); assay: Equilibrium constant, ratio of IC50 for delta opioid receptor in ddy mouse vas deferens in presence of 10 nM Naltrindole to IC50 for delta opioid receptor in ddy mouse vas deferens; outline: as §2
[8] = biological target: Mu-type opioid receptor (Mus musculus) (UniProt P42866); assay: Equilibrium constant, ratio of IC50 for mu opioid receptor in ddy mouse vas deferens in presence of 30 nM naloxone to IC50 for mu opioid receptor in ddy mouse vas deferens; outline: as §2

| Structure (SMILES) | ED50 (Mus musculus [1]) [mg/kg] | pIC50 [2] | Ratio ED50 (Mus musculus [3]) | ED50 (Mus musculus [4]) [mg/kg] | Activity (Mus musculus [5]) | Ke [6] [nM] | Ke [7] [nM] | Ke [8] [nM] |
| --- | --- | --- | --- | --- | --- | --- | --- | --- |
| CN(C(=O)/C=C/c1ccoc1)[C@@H]1CC[C@@]2(O)[C@H]3Cc4ccc(O)c5c4[C@@]2(CCN3)[C@H]1O5 | 7.07 | – | – | – | – | – | – | – |
| CN(C(=O)/C=C/c1ccsc1)[C@@H]1CC[C@@]2(O)[C@H]3Cc4ccc(O)c5c4[C@@]2(CCN3CC2CC2)[C@H]1O5 | – | 10.00 | 9.5 | 0.04 | Active | 1.71 | – | – |
| CN(C(=O)/C=C/c1cccc(F)c1)[C@@H]1CC[C@@]2(O)[C@H]3Cc4ccc(O)c5c4[C@@]2(CCN3CC2CC2)[C@H]1O5 | – | 8.80 | 3.7 | 0.007 | Active | 2.37 | 276 | – |
| CN(C(=O)/C=C/c1ccoc1)[C@@H]1CC[C@@]2(O)[C@H]3Cc4ccc(O)c5c4[C@@]2(CCN3CCc2ccccc2)[C@H]1O5 | 1.03 | – | – | – | – | – | – | – |
| CN(C(=O)/C=C/c1ccoc1)[C@@H]1CC[C@@]2(O)[C@H]3Cc4cccc5c4[C@@]2(CCN3CC2CC2)[C@H]1O5 | – | 7.57 | – | – | – | 0.07 | 8.4 | 12 |
| CCC/C=C/C(=O)N(C)[C@@H]1CC[C@@]2(O)[C@H]3Cc4ccc(O)c5c4[C@@]2(CCN3CC2CC2)[C@H]1O5 | – | 9.19 | 8.8 | 0.21 | – | 0.072 | – | 1800 |
| CN(C(=O)/C=C/c1ccccc1)[C@@H]1CC[C@@]2(O)[C@H]3Cc4ccc(O)c5c4[C@@]2(CCN3CC2CC2)[C@H]1O5 | 0.002 | 9.78 | 5.5 | 0.011 | Active | 0.861 | 263 | 922 |
| CN(C(=O)/C=C/C1CCCCC1)[C@@H]1CC[C@@]2(O)[C@H]3Cc4ccc(O)c5c4[C@@]2(CCN3CC2CC2)[C@H]1O5 | 0.004 | 9.34 | 17 | 0.071 | Active | 1.08 | 143 | 5710 |
| CN(C(=O)/C=C/c1ccco1)[C@@H]1CC[C@@]2(O)[C@H]3Cc4ccc(O)c5c4[C@@]2(CCN3CC2CC2)[C@H]1O5 | – | 9.26 | 9.4 | 0.015 | Active | 0.2 | – | – |
| CN(C(=O)CCc1ccccc1)[C@@H]1CC[C@@]2(O)[C@H]3Cc4ccc(O)c5c4[C@@]2(CCN3CC2CC2)[C@H]1O5 | – | 10.72 | 7.3 | 0.29 | – | 0.008 | 188 | – |
| CN(C(=O)/C=C/c1ccoc1)[C@H]1CC[C@@]2(O)[C@H]3Cc4ccc(O)c5c4[C@@]2(CCN3CC2CC2)[C@H]1O5 | – | – | – | 0.13 | – | – | – | – |
| CCCCCCO[C@@H]1CC[C@@]2(O)[C@H]3Cc4ccc(O)c5c4[C@@]2(CCN3CC2CC2)[C@H]1O5 | 1.78 | 7.80 | – | – | – | 0.12 | 1.5 | 4.5 |
| CN(C(=O)Cc1ccc(Cl)c(Cl)c1)[C@@H]1CC[C@@]2(O)[C@H]3Cc4ccc(O)c5c4[C@@]2(CCN3CC2CC2)[C@H]1O5 | – | 7.77 | 39.1 | 18 | – | 1.37 | 1110 | 17000 |
| CCCCCCN[C@@H]1CC[C@@]2(O)[C@H]3Cc4ccc(O)c5c4[C@@]2(CCN3CC2CC2)[C@H]1O5 | – | 8.70 | – | – | – | 0.3 | – | 14 |
| CN(C(=O)c1ccc2ccccc2c1)[C@@H]1CC[C@@]2(O)[C@H]3Cc4ccc(O)c5c4[C@@]2(CCN3CC2CC2)[C@H]1O5 | 3.6 | – | – | – | – | – | – | – |
| O=C(/C=C/c1ccoc1)N[C@@H]1CC[C@@]2(O)[C@H]3Cc4ccc(O)c5c4[C@@]2(CCN3CC2CC2)[C@H]1O5 | 0.95 | 9.06 | – | – | – | 0.44 | 8100 | – |
| CN1CC[C@]23c4c5ccc(O)c4O[C@H]2[C@H](N(C)C(=O)/C=C/c2ccoc2)CC[C@@]3(O)[C@H]1C5 | 1.03 | 7.26 | – | – | – | 6.3 | 33 | 8.1 |
| Cc1cccc(/C=C/C(=O)N(C)[C@@H]2CC[C@@]3(O)[C@H]4Cc5ccc(O)c6c5[C@@]3(CCN4CC3CC3)[C@H]2O6)c1 | – | 9.49 | 9.7 | 0.064 | Active | 1.95 | 64.5 | 1780 |
| CN(C(=O)/C=C/c1cccc([N+](=O)[O-])c1)[C@@H]1CC[C@@]2(O)[C@H]3Cc4ccc(O)c5c4[C@@]2(CCN3CC2CC2)[C@H]1O5 | – | 9.64 | 12.9 | 0.22 | – | 1.4 | 89 | 185 |
| CC(=O)Nc1ccc2c3c1O[C@H]1[C@H](N(C)C(=O)/C=C/c4ccoc4)CC[C@@]4(O)[C@@H](C2)N(CC2CC2)CC[C@]314 | > 10 | – | – | – | – | – | – | – |
| CN(C(=O)/C=C/c1ccc(C(F)(F)F)cc1)[C@@H]1CC[C@@]2(O)[C@H]3Cc4ccc(O)c5c4[C@@]2(CCN3CC2CC2)[C@H]1O5 | – | 10.15 | 1.1 | 0.026 | Active | 0.2 | 78 | 524 |
| CN(C(=O)/C=C/c1cccc(C(F)(F)F)c1)[C@@H]1CC[C@@]2(O)[C@H]3Cc4ccc(O)c5c4[C@@]2(CCN3CC2CC2)[C@H]1O5 | – | 9.33 | 7.4 | 0.034 | – | 3.2 | 291 | – |
| CN(C(=O)/C=C/c1ccccc1)[C@H]1CC[C@@]2(O)[C@H]3Cc4ccc(O)c5c4[C@@]2(CCN3CC2CC2)[C@H]1O5 | 0.0033 | 9.38 | 9.7 | 0.032 | Active | 0.16 | 41.6 | 14000 |
| O=C(/C=C/c1ccoc1)S[C@@H]1CC[C@@]2(O)[C@H]3Cc4ccc(O)c5c4[C@@]2(CCN3CC2CC2)[C@H]1O5 | > 10 | – | – | – | – | – | – | – |
| CN(C(=O)/C=C/c1ccoc1)[C@@H]1CC[C@H]2[C@H]3Cc4ccc(O)c5c4[C@@]2(CCN3CC2CC2)[C@H]1O5 | 0.02 | 10.46 | – | – | – | 0.07 | 1.31 | 8.04 |
| CN(C(=O)/C=C/c1ccoc1)[C@@H]1CC[C@@]2(O)[C@H]3Cc4ccc(N)c5c4[C@@]2(CCN3CC2CC2)[C@H]1O5 | 0.2 | – | – | – | – | – | – | – |
| CN(C(=O)Cc1ccc(Cl)c(Cl)c1)[C@H]1CC[C@@]2(O)[C@H]3Cc4ccc(O)c5c4[C@@]2(CCN3CC2CC2)[C@H]1O5 | – | 9.40 | 48 | 0.83 | – | 0.55 | 17.1 | 53 |
| CN(C(=O)/C=C/c1cccs1)[C@@H]1CC[C@@]2(O)[C@H]3Cc4ccc(O)c5c4[C@@]2(CCN3CC2CC2)[C@H]1O5 | 0.0027 | 10.00 | 9.6 | 0.026 | Active | 0.28 | 89.6 | – |
